From ChEMBL document CHEMBL1123489, “Antineoplastic activity of 3'-(chloroethyl)nitrosourea analogues of 2'-deoxyuridine and 2'-deoxy-5-fluorouridine” (J Med Chem, 1986) come the findings set out here.

The structures appear in SMILES notation. pEC50: −log10 of the molar value.

Series [1] deals with L1210. Description: Compound was tested in vitro for cytotoxicity against L1210 leukemia cells in tumor bearing mice. The series is classed as functional. The following applies: Mus musculus, read-out: ED50 (the source's name). The essentials: (§1)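 Mouse L1210 cells grown in suspension in Fischer's medium with 10% horse serum, 37 °C, 5% CO2. Exponential-phase cells at 2 × 10⁴ cells/mL exposed to compound. Cell number counted against drug-free control after 24, 48 and 72 h. ED50 (concentration inhibiting growth by 50%) estimated from dose-response curves from replicate independent experiments.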

Series [2] has as its system L1210. Description: Compound was tested in vitro for alkylating activity against L1210 leukemia cells in tumor bearing mice. The series is classed as functional, Mus musculus. Summed up:
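4-(4-Nitrobenzyl)pyridine alkylation measured after 120 min at 37 °C, pH 6.4. Activity expressed relative to BCNU (set at 1.00). Three determinations per compound.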

Series [3] relates to L1210. Description: Compound was tested in vitro for carbomoylating activity against L1210 leukemia cells in tumor bearing mice. The series is classed as functional, Mus musculus. The essentials: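 Extent of carbamoylation of 5'-amino-5'-deoxythymidine measured after incubation with nitrosourea for 6 h at 37 °C in phosphate-buffered saline. Activity expressed relative to BCNU (set at 1.00). Three determinations per compound.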

Series [4] can be described thus: Half-life, determined by incubation at 37 degree celsius in PBS (pH 7.4).
The subject of series [5] is L1210. Description: Effect on the maximum weight loss of mice bearing L1210 leukemia at a dose of 80 mg/kg on days 11. It is filed as functional, Mus musculus.
In series [6] the test system is L1210. Description: Effect on the survival time of mice bearing L1210 leukemia at a dose of 20 mg/kg. The series is classed as functional, Mus musculus. Summed up: (§2)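 L1210 ascites cells from 7-day growths in donor CDF1 female mice were diluted in isotonic saline, and about 10^5 cells were injected i.p. Drug was given as one i.p. injection in isotonic saline, 24 h after implantation. Groups held five or six weight-matched mice, with saline vehicle controls. T/C × 100 = treated/control survival time in dying animals; >60-day survivors counted.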

For series [7], the system named is L1210. Description: Effect on the survival time of mice bearing L1210 leukemia at a dose of 40 mg/kg. It is filed as functional, Mus musculus. Summed up:
as §2

Series [8] deals with L1210. Description: Effect on the survival time of mice bearing L1210 leukemia at a dose of 80 mg/kg. It is filed as functional, Mus musculus. The essentials: as §2
The subject of series [9] is L1210. Description: Effect on the survival time of mice bearing L1210 leukemia at a dose of 40 mg/kg on 30th day. The series is classed as functional, Mus musculus.
Series [10] concerns L1210. Description: Effect on the survival time of mice bearing L1210 leukemia at a dose of 80 mg/kg on 30th day. The series is classed as functional, Mus musculus.
Series [11] concerns L1210. Description: Compound was tested in vitro for cytotoxicity against L1210 leukemia cells in tumor bearing mice. The following applies: Mus musculus, read-out: ED50 (the source's name). It is filed as functional. The essentials: as §1
For series [12], the system named is L1210. Description: Effect on the survival time of mice bearing L1210 leukemia at a dose of 20 mg/kg on 30th day. The series is classed as functional, Mus musculus.
In series [13] the test system is L1210. Description: Effect on the maximum weight loss of mice bearing L1210 leukemia at a dose of 20 mg/kg. Conditions: Mus musculus.
The subject of series [14] is L1210. Description: Effect on the maximum weight loss of mice bearing L1210 leukemia at a dose of 40 mg/kg on days 6-8.
Series [15] concerns L1210. Description: Effect on the maximum weight loss of mice bearing L1210 leukemia at a dose of 80 mg/kg on days 9. The series is classed as functional, Mus musculus.
Series [16] relates to L1210. Description: Effect on the maximum weight loss of mice bearing L1210 leukemia at a dose of 40 mg/kg on days 5-8.

As for `NC1CC(n2cc(F)c(=O)[nH]c2=O)OC1CO` (stereo not given), the pEC50 in the series on L1210 [1] was 4.82.
The half-life is the time in which the quantity being followed falls by half. Higher therefore signals slow decline. Regarding `Cc1cn(C2CC(NC(=O)N(CCCl)N=O)C(CO)O2)c(=O)[nH]c1=O` (stereo not given), the Activity in the series with L1210 [2] is reported as 2; in the series on L1210 [3], 0.85. For the same compound, the pEC50 in the series with L1210 [1] is 5.82. For the same compound, the half-life in series [4] turned out to be 37.3 min.
One may read the T/C as the result in the treated group divided by that in the control group, in per cent. With `O=NN(CCCl)C(=O)N[C@@H]1CC(n2ccc(=O)[nH]c2=O)O[C@@H]1CO` (stereo not given in full), the values for the Activity in the series on L1210 [2] and in the series with L1210 [3] were 1.65 and 0.85, respectively. Also, the values for the Max weight loss in the series on L1210 [5], in the series with L1210 [13] and in the series with L1210 [14] were 21%, “None” and 2%, respectively. The Average survival days in the series with L1210 [6] is listed as 20.4; with L1210 [7], 31; with L1210 [8], 8.3. Besides, the Body weight with L1210 [6] is on record as 18.8 g; in the series on L1210 [7] it was 19 g; with L1210 [8] it was 19.5 g; with L1210 [9] it was 22.1 g; with L1210 [10] it was 20.8 g; in the series on L1210 [12], 22 g. The T/C with L1210 [6] turned out to be 243%; with L1210 [7], 369%; in the series with L1210 [8], 99%. For the same compound, the Weight change with L1210 [6] worked out at 9%; with L1210 [7] it was 5%; in the series on L1210 [8], 13%. Also, the pEC50 with L1210 [11] is 4.90. The half-life in series [4] came out at 27.3 min.
As to `O=NN(CCCl)C(=O)NCCCl` [CARMUSTINE], the Activity in the series on L1210 [2] and in the series with L1210 [3] was 1 in each case. Moreover, in the series on L1210 [1], the pEC50 was 5.40. This compound had a half-life in [4] of 50 min.
As to `Cc1cn([C@H]2C[C@H](N)[C@@H](CO)O2)c(=O)[nH]c1=O` [3-AMINO- 3-DEOXYTHYMIDINE], the pEC50 with L1210 [1] was 6.10.
On to `N[C@H]1C[C@H](n2ccc(=O)[nH]c2=O)O[C@@H]1CO`, for which, in the series with L1210 [1], the pEC50 is 4.74.
On to `O=NN(CCCl)C(=O)N[C@@H]1CC(n2cc(F)c(=O)[nH]c2=O)O[C@@H]1CO` (stereo not given in full), for which the Activity in the series on L1210 [2] amounted to 1.78; in the series with L1210 [3] it was 0.77. Moreover, in the series with L1210 [1], the pEC50 is 5.60. The Average survival days worked out at 18.7 in the series on L1210 [6], 14 in the series on L1210 [7] and 9 in the series on L1210 [8]. Further, the Body weight in the series with L1210 [6] was found to be 26.1 g; in the series on L1210 [7], 19.5 g; in the series with L1210 [8] it was 20.5 g; in the series with L1210 [9], 22.1 g; in the series on L1210 [10], 21.3 g; with L1210 [12], 22 g. In addition, the T/C in the series with L1210 [6] amounted to 223%; with L1210 [7] it was 167%; in the series with L1210 [8], 107%. Also, the values for the Weight change with L1210 [6], with L1210 [7] and in the series with L1210 [8] were 4%, 5% and 4%, respectively. The Max weight loss in the series on L1210 [15] is 14%; in the series with L1210 [13], “None”; in the series on L1210 [16], 3%. This compound also gave a half-life in series [4] of 36.1 min.
